In ChEMBL document CHEMBL1122831, “Synthesis and structure-activity relationships of novel arylfluoroquinolone antibacterial agents” (1985):
Values after ≈ are worked out from the molar mass of the structure shown.

Experiments:
Format in all cases: functional
Klebsiella aerogenes = assay: Minimum inhibition concentration in vitro determined against Enterobacteri aerogenes ATCC 13048
Method in brief: (§1)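 Agar dilution on brain-heart infusion (BHI) agar with twofold dilutions from a 2000 µg/mL stock, giving final test concentrations of 200-0.005 µg/mL. Organisms were grown overnight in BHI broth at 36 °C, and about 10⁴ organisms were inoculated per plate. Plates were incubated 18 h at 36 °C. MIC was the lowest concentration with no visible growth.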

Staphylococcus aureus [1] = assay: Minimum inhibition concentration in vitro determined against Staphylococcus aureus ATCC 6538P; method in brief: as §1
Klebsiella pneumoniae = assay: Minimum inhibition concentration in vitro determined against Klebsiella pneumoniae 8045; method in brief: as §1
Acinetobacter = assay: Minimum inhibition concentration in vitro determined against Acinetobacter sp CMX669; method in brief: as §1
Staphylococcus aureus [2] = assay: Minimum inhibition concentration in vitro determined against Staphylococcus aureus CMX 686B; method in brief: as §1
Pseudomonas aeruginosa [3] = assay: Minimum inhibition concentration in vitro determined against Pseudomona aeruginosa 5007; method in brief: as §1
Escherichia coli = assay: Minimum inhibition concentration in vitro determined against Escherichia coli juhl; settings: Escherichia coli; read-out: MIC; method in brief: as §1
Pseudomonas aeruginosa [4] = assay: Minimum inhibition concentration in vitro determined against Pseudomona aeruginosa K799/WT; method in brief: as §1
[5] = test system: Staphylococcus epidermidis; assay: Minimum inhibition concentration in vitro determined against Staphylococcus epidermidis 3519; method in brief: as §1
Enterococcus faecium = assay: Minimum inhibition concentration in vitro determined against Streptococcus faecium ATCC 8043; method in brief: as §1
Streptococcus pyogenes = assay: Minimum inhibition concentration in vitro determined against Streptococcus pyogenes 930; method in brief: as §1

SMILES	MIC (Klebsiella aerogenes) [µg/mL]	MIC (Staphylococcus aureus [1]) [µg/mL]	MIC (Klebsiella pneumoniae) [µg/mL]	MIC (Acinetobacter) [µg/mL]	MIC (Staphylococcus aureus [2]) [µg/mL]	MIC (Pseudomonas aeruginosa [3]) [µg/mL]	MIC (Escherichia coli) [µg/mL]	MIC (Pseudomonas aeruginosa [4]) [µg/mL]	MIC [5] [µg/mL]	MIC (Enterococcus faecium) [µg/mL]	MIC (Streptococcus pyogenes) [µg/mL]
CN1CCN(c2cc3c(cc2F)c(=O)c(C(=O)O)cn3-c2ccc(F)cc2F)CC1	0.39 (≈ 0.934 µM)	0.1 (≈ 0.24 µM)	0.1 (≈ 0.24 µM)	0.1 (≈ 0.24 µM)	0.1 (≈ 0.24 µM)	1.56 (≈ 3.74 µM)	0.2 (≈ 0.479 µM)	1.56 (≈ 3.74 µM)	0.39 (≈ 0.934 µM)	0.78 (≈ 1.87 µM)	0.78 (≈ 1.87 µM)
CN1CCN(c2cc3c(cc2F)c(=O)c(C(=O)O)cn3-c2ccc(Br)cc2)CC1	12.5 (≈ 27.2 µM)	3.1 (≈ 6.73 µM)	3.1 (≈ 6.73 µM)	12.5 (≈ 27.2 µM)	3.1 (≈ 6.73 µM)	50 (≈ 109 µM)	6.2 (≈ 13.5 µM)	25 (≈ 54.3 µM)	3.1 (≈ 6.73 µM)	100 (≈ 217 µM)	50 (≈ 109 µM)
Cc1ccc(-n2cc(C(=O)O)c(=O)c3cc(F)c(N4CCN(C)CC4)cc32)cc1	3.1 (≈ 7.84 µM)	1.56 (≈ 3.95 µM)	0.78 (≈ 1.97 µM)	1.56 (≈ 3.95 µM)	1.56 (≈ 3.95 µM)	12.5 (≈ 31.6 µM)	1.56 (≈ 3.95 µM)	12.5 (≈ 31.6 µM)	3.1 (≈ 7.84 µM)	50 (≈ 126 µM)	12.5 (≈ 31.6 µM)
CN1CCN(c2cc3c(cc2F)c(=O)c(C(=O)O)cn3-c2ccccc2)CC1	1.56 (≈ 4.09 µM)	0.78 (≈ 2.05 µM)	0.2 (≈ 0.524 µM)	1.56 (≈ 4.09 µM)	0.78 (≈ 2.05 µM)	6.2 (≈ 16.3 µM)	0.78 (≈ 2.05 µM)	3.1 (≈ 8.13 µM)	0.78 (≈ 2.05 µM)	12.5 (≈ 32.8 µM)	3.1 (≈ 8.13 µM)
O=C(O)c1cn(-c2ccc(F)cc2)c2cc(N3CCCNCC3)c(F)cc2c1=O	0.39 (≈ 0.976 µM)	0.78 (≈ 1.95 µM)	0.1 (≈ 0.25 µM)	1.56 (≈ 3.91 µM)	0.78 (≈ 1.95 µM)	1.56 (≈ 3.91 µM)	0.2 (≈ 0.501 µM)	3.1 (≈ 7.76 µM)	1.56 (≈ 3.91 µM)	12.5 (≈ 31.3 µM)	6.2 (≈ 15.5 µM)
CN1CCN(c2cc3c(cc2F)c(=O)c(C(=O)O)cn3-c2ccccc2F)CC1	0.78 (≈ 1.95 µM)	1.56 (≈ 3.91 µM)	0.39 (≈ 0.976 µM)	0.78 (≈ 1.95 µM)	1.56 (≈ 3.91 µM)	6.2 (≈ 15.5 µM)	0.78 (≈ 1.95 µM)	6.2 (≈ 15.5 µM)	1.56 (≈ 3.91 µM)	12.5 (≈ 31.3 µM)	12.5 (≈ 31.3 µM)
O=C(O)c1cn(-c2ccc(F)cc2)c2cc(N3CCOCC3)c(F)cc2c1=O	0.78 (≈ 2.02 µM)	0.1 (≈ 0.259 µM)	0.39 (≈ 1.01 µM)	0.78 (≈ 2.02 µM)	0.1 (≈ 0.259 µM)	3.1 (≈ 8.02 µM)	0.39 (≈ 1.01 µM)	3.1 (≈ 8.02 µM)	0.2 (≈ 0.518 µM)	1.56 (≈ 4.04 µM)	1.56 (≈ 4.04 µM)
CC(=O)NC1CCN(c2cc3c(cc2F)c(=O)c(C(=O)O)cn3-c2ccc(F)cc2)C1 (stereo not drawn)	1.56 (≈ 3.65 µM)	0.1 (≈ 0.234 µM)	0.78 (≈ 1.82 µM)	3.1 (≈ 7.25 µM)	0.39 (≈ 0.912 µM)	6.2 (≈ 14.5 µM)	0.78 (≈ 1.82 µM)	6.2 (≈ 14.5 µM)	0.39 (≈ 0.912 µM)	1.56 (≈ 3.65 µM)	0.78 (≈ 1.82 µM)
CN1CCN(c2cc3c(cc2F)c(=O)c(C(=O)O)cn3-c2cccc(F)c2)CC1	6.2 (≈ 15.5 µM)	12.5 (≈ 31.3 µM)	3.1 (≈ 7.76 µM)	50 (≈ 125 µM)	12.5 (≈ 31.3 µM)	50 (≈ 125 µM)	6.2 (≈ 15.5 µM)	50 (≈ 125 µM)	12.5 (≈ 31.3 µM)	50 (≈ 125 µM)	25 (≈ 62.6 µM)
CN1CCN(c2cc3c(cc2F)c(=O)c(C(=O)O)cn3-c2ccc(Cl)cc2)CC1	1.56 (≈ 3.75 µM)	1.56 (≈ 3.75 µM)	0.78 (≈ 1.88 µM)	1.56 (≈ 3.75 µM)	1.56 (≈ 3.75 µM)	12.5 (≈ 30.1 µM)	1.56 (≈ 3.75 µM)	6.2 (≈ 14.9 µM)	1.56 (≈ 3.75 µM)	100 (≈ 240 µM)	12.5 (≈ 30.1 µM)
COc1ccc(-n2cc(C(=O)O)c(=O)c3cc(F)c(N4CCN(C)CC4)cc32)cc1	50 (≈ 122 µM)	12.5 (≈ 30.4 µM)	12.5 (≈ 30.4 µM)	50 (≈ 122 µM)	12.5 (≈ 30.4 µM)	200 (≈ 486 µM)	50 (≈ 122 µM)	100 (≈ 243 µM)	50 (≈ 122 µM)	100 (≈ 243 µM)	50 (≈ 122 µM)
CN1CCN(c2cc3c(cc2F)c(=O)c(C(=O)O)cn3-c2ccc(O)cc2)CC1	0.2 (≈ 0.503 µM)	0.05 (≈ 0.126 µM)	0.05 (≈ 0.126 µM)	0.39 (≈ 0.981 µM)	0.1 (≈ 0.252 µM)	0.39 (≈ 0.981 µM)	0.1 (≈ 0.252 µM)	0.39 (≈ 0.981 µM)	0.2 (≈ 0.503 µM)	0.39 (≈ 0.981 µM)	0.2 (≈ 0.503 µM)
O=C(O)c1cn(-c2ccc(F)cc2)c2cc(N3CCC(O)CC3)c(F)cc2c1=O	1.56 (≈ 3.9 µM)	0.1 (≈ 0.25 µM)	0.39 (≈ 0.974 µM)	1.56 (≈ 3.9 µM)	0.1 (≈ 0.25 µM)	6.2 (≈ 15.5 µM)	0.39 (≈ 0.974 µM)	3.1 (≈ 7.74 µM)	0.39 (≈ 0.974 µM)	1.56 (≈ 3.9 µM)	1.56 (≈ 3.9 µM)
